Tests used:
[1] = Toxicity in male Wistar rat assessed as AST level at 100 mg/kg, po after 28 days (reference value: 119.4 +/- 9.3 U/L); format: organism-based; conditions: in vivo, 672 h, time 28 day
[2] = Toxicity in female Wistar rat assessed as ALP level at 100 mg/kg, po after 28 days (reference value: 100.14 +/- 21.98 U/L); format: organism-based; conditions: in vivo, 672 h, time 28 day
[3] = Toxicity in female Wistar rat assessed as urea level at 100 mg/kg, po after 28 days (reference value: 48.09 +/- 5.3 mg/dl); format: organism-based; conditions: in vivo, 672 h, time 28 day
[4] = AUC(0 to infinity) in Beagle dog at 10 mg/kg, po up to 24 hrs; format: ADME, organism-based, Canis lupus familiaris; parameters: route oral, dose 10 mg/kg, time <=24; conditions: in vivo
Summary of the method: (§1)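 Single oral dose at 10 mg/kg given to male Wistar rats and to Beagle dogs; bioavailability also determined in both species.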

[5] = Toxicity in female Wistar rat assessed as ALP level at 400 mg/kg, po after 28 days (reference value: 100.14 +/- 21.98 U/L); format: organism-based; conditions: in vivo, 672 h, time 28 day
[6] = Toxicity in male Wistar rat assessed as ratio of kidney to body weight at 100 mg/kg, po after 28 days (reference value: 0.787 +/- 0.078); format: organism-based; conditions: in vivo, 672 h, time 28 day
[7] = Toxicity in female Wistar rat assessed as ratio of adrenals to body weight at 100 mg/kg, po after 28 days (reference value: 0.045 +/- 0.007); format: organism-based; conditions: in vivo, 672 h, time 28 day
[8] = Toxicity in female Wistar rat assessed as creatinine level at 200 mg/kg, po after 28 days (reference value: 0.6 +/- 0.04 mg/dl); format: organism-based; conditions: in vivo, 672 h, time 28 day
[9] = Toxicity in female Wistar rat assessed as ratio of thymus to body weight at 200 mg/kg, po after 28 days (reference value: 0.260 +/- 0.025); format: organism-based; conditions: in vivo, 672 h, time 28 day
[10] = Toxicity in female Wistar rat assessed as globulin level at 400 mg/kg, po after 28 days (reference value: 2.44 +/- 0.18 g/dl); format: organism-based; conditions: in vivo, 672 h, time 28 day
[11] = Toxicity in male Wistar rat assessed as ALP level at 100 mg/kg, po after 28 days (reference value: 174.77 +/- 25.42 U/L); format: organism-based; conditions: in vivo, 672 h, time 28 day
[12] = AUC(0 to t) in Wistar rat at 10 mg/kg, po up to 24 hrs; format: ADME, organism-based; parameters: route oral, dose 10 mg/kg, time <=24; conditions: in vivo; summary of the method: as §1
[13] = Toxicity in female Wistar rat assessed as ophthalmic examination at 400 mg/kg, po after 28 days; format: organism-based; conditions: in vivo, 672 h, time 28 day
Summary of the method: (§2)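 Repeated-dose oral toxicity by gavage in Wistar rats, 10 males and 10 females per group, given 100, 200 or 400 mg/kg once daily for 28 days. Endpoints were clinical signs, mortality, neurobehaviour, food intake, ophthalmic examination and body weight. Animals were sacrificed on day 29 for blood biochemistry, organ-to-body weight ratios and histopathology.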

[14] = Toxicity in male Wistar rat assessed as ratio of spleen to body weight at 200 mg/kg, po after 28 days (reference value: 0.206 +/- 0.026); format: organism-based; conditions: in vivo, 672 h, time 28 day
[15] = tested on: Mus musculus; assay: Antidiabetic activity in glucose-stimulated […] mouse assessed as reduction in blood glucose level at 50 mg/kg, po pretreated for 30 mins followed by glucose-stimulation and measured up to 120 mins by OGTT method relative to control; format: functional; parameters: scale not given: the % may be the effect or the level left; conditions: 0.5 h
Summary of the method: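 C57 mice aged 6–8 weeks were grouped by non-fasting glucose and fasted overnight. Single oral dose of 50 mg/kg; 30 min later basal bleed and oral glucose 3 g/kg. Serum glucose taken at 20, 40, 60 and 120 min. Change in glucose AUC calculated.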

[16] = Toxicity in female Wistar rat assessed as ratio of ovaries to body weight at 400 mg/kg, po after 28 days (reference value: 0.091 +/- 0.009); format: organism-based; conditions: in vivo, 672 h, time 28 day
[17] = Toxicity in female Wistar rat assessed as ratio of kidney to body weight at 100 mg/kg, po after 28 days (reference value: 0.801 +/- 0.071); format: organism-based; conditions: in vivo, 672 h, time 28 day
[18] = Toxicity in female Wistar rat assessed as ALP level at 200 mg/kg, po after 28 days (reference value: 100.14 +/- 21.98 U/L); format: organism-based; conditions: in vivo, 672 h, time 28 day
[19] = Toxicity in female Wistar rat assessed as creatinine level at 100 mg/kg, po after 28 days (reference value: 0.6 +/- 0.04 mg/dl); format: organism-based; conditions: in vivo, 672 h, time 28 day
[20] = Toxicity in female Wistar rat assessed as albumin level at 200 mg/kg, po after 28 days (reference value: 3.57 +/- 0.14 g.dl); format: organism-based; conditions: in vivo, 672 h, time 28 day
[21] = Toxicity in female Wistar rat assessed as change in survival at 100 to 400 mg/kg, po after 28 days; format: organism-based; conditions: in vivo, 672 h, dose 100-400 mg/kg, time 28 day; summary of the method: as §2
[22] = tested on: Mus musculus; assay: Antidiabetic activity in glucose-stimulated db/db mouse assessed as increase in GLP-1 level secretion at 50 mg/kg, po after 10 mins; format: functional
Summary of the method: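 Male db/db mice received a single oral dose of 50 mg/kg, followed by a glucose load. Plasma active GLP-1 measured in pg/ml at 10 min after glucose.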

[23] = Half life in Wistar rat at 10 mg/kg, po up to 24 hrs; format: ADME, organism-based; conditions: in vivo; summary of the method: as §1
[24] = Toxicity in male Wistar rat assessed as ratio of thymus to body weight at 200 mg/kg, po after 28 days (reference value: 0.148 +/- 0.023); format: organism-based; conditions: in vivo, 672 h, time 28 day
[25] = Toxicity in female Wistar rat assessed as glucose level at 400 mg/kg, po after 28 days (reference value: 78.4 +/- 8.36 mg/dl); format: organism-based; conditions: in vivo, 672 h, time 28 day
[26] = Toxicity in female Wistar rat assessed as ratio of heart to body weight at 400 mg/kg, po after 28 days (reference value: 0.38 +/- 0.037); format: organism-based; conditions: in vivo, 672 h, time 28 day
[27] = Toxicity in female Wistar rat assessed as globulin level at 100 mg/kg, po after 28 days (reference value: 2.44 +/- 0.18 g/dl); format: organism-based; conditions: in vivo, 672 h, time 28 day
[28] = Toxicity in male Wistar rat assessed as globulin level at 400 mg/kg, po after 28 days (reference value: 2.62 +/- 0.12 g/dl); format: organism-based; conditions: in vivo, 672 h, time 28 day
[29] = Toxicity in female Wistar rat assessed as urea level at 400 mg/kg, po after 28 days (reference value: 48.09 +/- 5.3 mg/dl); format: organism-based; conditions: in vivo, 672 h, time 28 day
[30] = Toxicity in male Wistar rat assessed as ratio of spleen to body weight at 400 mg/kg, po after 28 days (reference value: 0.206 +/- 0.026); format: organism-based; conditions: in vivo, 672 h, time 28 day
[31] = Cmax in Wistar rat at 10 mg/kg, po up to 24 hrs; format: ADME, organism-based; parameters: route oral, dose 10 mg/kg, time <=24; conditions: in vivo; summary of the method: as §1
[32] = Toxicity in male Wistar rat assessed as urea level at 200 mg/kg, po after 28 days (reference value: 58.14 +/- 9.13 mg/dl); format: organism-based; conditions: in vivo, 672 h, time 28 day
[33] = Toxicity in female Wistar rat assessed as ratio of uterus to body weight at 400 mg/kg, po after 28 days (reference value: 0.335 +/- 0.108); format: organism-based; conditions: in vivo, 672 h, time 28 day
[34] = AUC(0 to t) in Beagle dog at 10 mg/kg, po up to 24 hrs; format: ADME, organism-based, Canis lupus familiaris; parameters: route oral, dose 10 mg/kg, time <=24; conditions: in vivo; summary of the method: as §1
[35] = Toxicity in male Wistar rat assessed as ratio of epididymides to body weight at 200 mg/kg, po after 28 days (reference value: 0.361 +/- 0.028); format: organism-based; conditions: in vivo, 672 h, time 28 day

In the case of `Cc1c(Oc2cccc(/C=C3\SC(=O)NC3=O)c2)ncnc1OC1CCN(C(=O)OC(C)(C)C)CC1`, the Activity [1] is reported as 114.13 U/L, the Activity [2] is reported as 103.72 U/L and the Activity [3] is reported as 47.84 mg/dL. It also gave an AUC(0-inf) [4] of 15200 ng·h/mL, an Activity [5] of 100.97 U/L and a Ratio [6] of 0.831. The Ratio [7] was 0.046, the Activity [8] was 0.66 mg/dL and the Ratio [9] was 0.257. It also gave an Activity [10] of 2.42 g/dL, an Activity [11] of 152.22 U/L and an AUC(0-t) at 24 h [12] of 1770 ng·h/mL. For the same compound, the Activity [13] was “Non-Toxic”, the Ratio [14] was 0.22 and the Activity [15] was 32.4%. It also gave a Ratio [16] of 0.081, a Ratio [17] of 0.875 and an Activity [18] of 91.73 U/L. The Activity [19] was 0.63 mg/dL, the Activity [20] was 3.65 g/dL and the Activity [21] was “Non-Toxic”. The “fold change (FC)” value [22] was 2.6, the half-life [23] was 12.3 h and the Ratio [24] was 0.175. The Activity [25] was 76.54 mg/dL, the Ratio [26] was 0.367 and the Activity [27] was 2.39 g/dL. It also gave an Activity [28] of 2.53 g/dL, an Activity [29] of 43.2 mg/dL and a Ratio [30] of 0.211. It also gave a Cmax [31] of 256 ng/mL, an Activity [32] of 55.62 mg/dL and a Ratio [33] of 0.429. The AUC(0-t) at 24 h [34] was 14900 ng·h/mL and the Ratio [35] was 0.406.

From ChEMBL document CHEMBL4732226, “Discovery of a potent G-protein-coupled receptor 119 agonist for the treatment of type 2 diabetes” (Bioorg Med Chem, 2021)
